Measured values as given in ChEMBL document CHEMBL1134346, “Labeling and evaluation of N-[11C]methylated quinoline-2-carboxamides as potential radioligands for visualization of peripheral benzodiazepine receptors” (J Med Chem, 2001).

What was measured:
Rattus norvegicus [1] = species: Rattus norvegicus; assay: Tissue (pituitary) distribution in Albino male CD rats after 30 minutes expressed as percent of injected dose per gram of organ.; type: ADME, organism-based, Pituitary gland; conditions: in vivo, 0.5 h
How it was run: (§1)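 Male albino CD rats (225-250 g) received the 11C-labelled radioligand in saline by tail-vein injection. Three rats per time point were decapitated under light ether anaesthesia at 5, 15, 30, 60 or 90 min. Blood was collected heparinized and plasma separated by centrifugation. The pituitary was dissected from the brain. Lung, liver (three-lobe pieces) and right deltoid muscle were sampled, washed in cold saline, gamma-counted and weighed. Results are %I.D./g.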

Rattus norvegicus [2] = species: Rattus norvegicus; assay: Tissue (adrenal gland) distribution in Albino male CD rats after 5 minutes expressed as percent of injected dose per gram of organ.; type: ADME, organism-based; conditions: in vivo
How it was run: (§2)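 Radioligand given in saline into tail vein of male albino CD rats (225-250 g); 100-200 µCi per animal, 1-2 Ci/µmol at injection depending on radioligand. Three rats per time point were decapitated under light ether anaesthesia. Blood, plasma, brain regions and washed organs were weighed and gamma-counted. Uptake is %I.D./g tissue, mean ± SD.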

Rattus norvegicus [3] = species: Rattus norvegicus; assay: Tissue (plasma) distribution in Albino male CD rats after 60 minutes expressed as percent of injected dose per gram of organ.; type: ADME, organism-based; conditions: in vivo, 1 h; how it was run: as §1
Rattus norvegicus [4] = species: Rattus norvegicus; assay: Tissue (cerebellum) distribution in Albino male CD rats after 90 minutes expressed as percent of injected dose per gram of organ.; type: ADME, organism-based; conditions: in vivo, 1.5 h; how it was run: as §2
Rattus norvegicus [5] = species: Rattus norvegicus; assay: Tissue (blood) distribution in Albino male CD rats after 5 minutes expressed as percent of injected dose per gram of organ.; type: ADME, organism-based; conditions: in vivo; how it was run: as §2
Rattus norvegicus [6] = species: Rattus norvegicus; assay: Tissue (blood) distribution in Albino male CD rats after 15 minutes expressed as percent of injected dose per gram of organ.; type: ADME, organism-based; conditions: in vivo, 0.25 h; how it was run: as §2
Rattus norvegicus [7] = species: Rattus norvegicus; assay: Tissue (Muscle) distribution in Albino male CD rats after 15 minutes expressed as percent of injected dose per gram of organ.; type: ADME, organism-based; conditions: in vivo, 0.25 h; how it was run: as §2
Rattus norvegicus [8] = species: Rattus norvegicus; assay: Tissue (kidney) distribution in Albino male CD rats after 5 minutes expressed as percent of injected dose per gram of organ.; type: ADME, organism-based; conditions: in vivo; how it was run: as §2
[9] = target: Translocator protein (Rattus norvegicus) (UniProt P16257); assay: Tissue (adrenal gland) concentration of radioactivity at 30 min post-injection into Albino male CD rats after pretreatment with cold PK 11195.; type: functional, tissue-based
Chain of Translocator protein (Rattus norvegicus) (P16257 whole entry, looked up): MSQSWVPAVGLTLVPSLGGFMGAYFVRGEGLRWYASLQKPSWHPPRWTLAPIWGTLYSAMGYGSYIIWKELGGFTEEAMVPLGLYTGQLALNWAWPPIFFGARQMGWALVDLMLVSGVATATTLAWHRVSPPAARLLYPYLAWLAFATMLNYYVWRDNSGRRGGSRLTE
How it was run: (§3)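 Separate groups of five rats received tail-vein PK 11195 (1.4-1.6 mg; 5 mg/kg) in 30 µL DMSO:EtOH 1:1, or vehicle alone, immediately before iv radioligand (90-170 µCi in saline, 0.9-1 Ci/µmol). Rats were decapitated at 30 min and tissues gamma-counted; values are %I.D./g.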

Rattus norvegicus [10] = species: Rattus norvegicus; assay: Tissue (blood) concentration of radioactivity at 30 min post-injection into Albino male CD rats with vehicle; type: ADME, organism-based; conditions: in vivo, 0.5 h; how it was run: as §3
Rattus norvegicus [11] = species: Rattus norvegicus; assay: Tissue (blood) concentration of radioactivity at 30 min post-injection into Albino male CD rats with vehicle.; type: ADME, organism-based; conditions: in vivo, 0.5 h; how it was run: as §3
Rattus norvegicus [12] = species: Rattus norvegicus; assay: Tissue (muscle) distribution in Albino male CD rats after 15 minutes expressed as percent of injected dose per gram of organ.; type: ADME, organism-based; conditions: in vivo, 0.25 h; how it was run: as §1

I.D./g (Rattus norvegicus [1]) [%]	I.D./g (Rattus norvegicus [2]) [%]	I.D./g (Rattus norvegicus [3]) [%]	I.D./g (Rattus norvegicus [4]) [%]	I.D./g (Rattus norvegicus [5]) [%]	I.D./g (Rattus norvegicus [6]) [%]	I.D./g (Rattus norvegicus [7]) [%]	I.D./g (Rattus norvegicus [8]) [%]	I.D./g [9] [%]	I.D./g (Rattus norvegicus [10]) [%]	I.D./g (Rattus norvegicus [11]) [%]	I.D./g (Rattus norvegicus [12]) [%]	SMILES
0.3	0.77	0.05	0.09	0.2	0.09	0.25	0.79	< 0.17	0.01			Cc1c(C(=O)N(C)Cc2ccccc2)nc2ccccc2c1-c1ccccc1
0.12	1.12	0.06	0.06	0.11	0.14		0.41	< 0.78		0.04	0.13	CCC(C)N(C)C(=O)c1nc2ccccc2c(-c2ccccc2F)c1C (stereo not given)
0.24	1.32	0.03	0.04	0.13	0.08		0.59	> 0.94		0.03	0.14	CCC(C)N(C)C(=O)c1nc2ccccc2c(-c2ccccc2)c1C (stereo not given)
